From ChEMBL document CHEMBL1146878, “A novel class of AMPA receptor allosteric modulators. Part 1: design, synthesis, and SAR of 3-aryl-4-cyano-5-substituted-heteroaryl-2-carboxylic acid derivatives” (Bioorg Med Chem Lett, 2006)

What was measured:
Type in all cases: functional, cell-based
[1] = target: T1, Glutamate receptor 4 (Homo sapiens, UniProt P48058); test: Activity against human GLUR4 flop expressed in HEK293 cells assessed as glutamate-stimulated calcium influx by FLIPR assay
How it was run: (§1)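 Stably transfected HEK-293 cells expressing homomeric GluR4 (flip or flop splice form) loaded with 8 µM Fluo3-AM for 60 min in HEPES-buffered saline (5 mM CaCl2, 5.5 mM glucose). Compounds from DMSO (0.1–3 µM) co-applied with 100 µM glutamate; calcium influx read by FLIPR. Duplicate 10-point curves; response expressed as % of 100 µM cyclothiazide, EC50 calculated.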

[2] = target: T1, Glutamate receptor 4; test: Activity against human GLUR4 flip expressed in HEK293 cells assessed as glutamate-stimulated calcium influx by FLIPR assay; how it was run: as §1
[3] = target: T2, Glutamate receptor 2 (Homo sapiens, UniProt P42262); test: Activity against human GLUR2 flop expressed in HEK293 cells assessed as glutamate-stimulated calcium influx by FLIPR assay
[4] = target: T2, Glutamate receptor 2; test: Activity against human GLUR2 flip expressed in HEK293 cells assessed as glutamate-stimulated calcium influx by FLIPR assay

T1 sequence (P48058 whole entry, canonical isoform): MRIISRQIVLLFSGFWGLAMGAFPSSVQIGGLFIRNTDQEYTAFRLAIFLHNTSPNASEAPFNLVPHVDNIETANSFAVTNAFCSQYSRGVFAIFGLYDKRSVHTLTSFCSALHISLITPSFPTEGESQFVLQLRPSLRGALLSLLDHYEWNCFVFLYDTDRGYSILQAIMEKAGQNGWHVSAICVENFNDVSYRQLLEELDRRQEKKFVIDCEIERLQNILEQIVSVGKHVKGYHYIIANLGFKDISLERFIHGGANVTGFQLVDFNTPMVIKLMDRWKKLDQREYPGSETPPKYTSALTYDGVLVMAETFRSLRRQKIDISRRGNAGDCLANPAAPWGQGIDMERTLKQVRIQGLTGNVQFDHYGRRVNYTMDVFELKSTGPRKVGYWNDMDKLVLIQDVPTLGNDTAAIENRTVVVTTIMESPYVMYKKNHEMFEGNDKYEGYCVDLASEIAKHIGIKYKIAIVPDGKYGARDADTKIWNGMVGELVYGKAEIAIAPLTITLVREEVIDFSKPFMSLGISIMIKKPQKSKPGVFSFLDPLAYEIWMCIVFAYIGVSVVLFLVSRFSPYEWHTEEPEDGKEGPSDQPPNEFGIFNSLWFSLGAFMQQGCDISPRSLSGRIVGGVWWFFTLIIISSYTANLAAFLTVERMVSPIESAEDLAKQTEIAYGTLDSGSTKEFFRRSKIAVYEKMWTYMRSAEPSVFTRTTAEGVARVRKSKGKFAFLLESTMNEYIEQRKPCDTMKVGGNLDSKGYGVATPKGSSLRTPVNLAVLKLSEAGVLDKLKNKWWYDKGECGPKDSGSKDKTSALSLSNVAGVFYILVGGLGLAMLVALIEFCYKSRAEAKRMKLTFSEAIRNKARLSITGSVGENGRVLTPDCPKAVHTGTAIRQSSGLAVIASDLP
T2 sequence (P42262 whole entry): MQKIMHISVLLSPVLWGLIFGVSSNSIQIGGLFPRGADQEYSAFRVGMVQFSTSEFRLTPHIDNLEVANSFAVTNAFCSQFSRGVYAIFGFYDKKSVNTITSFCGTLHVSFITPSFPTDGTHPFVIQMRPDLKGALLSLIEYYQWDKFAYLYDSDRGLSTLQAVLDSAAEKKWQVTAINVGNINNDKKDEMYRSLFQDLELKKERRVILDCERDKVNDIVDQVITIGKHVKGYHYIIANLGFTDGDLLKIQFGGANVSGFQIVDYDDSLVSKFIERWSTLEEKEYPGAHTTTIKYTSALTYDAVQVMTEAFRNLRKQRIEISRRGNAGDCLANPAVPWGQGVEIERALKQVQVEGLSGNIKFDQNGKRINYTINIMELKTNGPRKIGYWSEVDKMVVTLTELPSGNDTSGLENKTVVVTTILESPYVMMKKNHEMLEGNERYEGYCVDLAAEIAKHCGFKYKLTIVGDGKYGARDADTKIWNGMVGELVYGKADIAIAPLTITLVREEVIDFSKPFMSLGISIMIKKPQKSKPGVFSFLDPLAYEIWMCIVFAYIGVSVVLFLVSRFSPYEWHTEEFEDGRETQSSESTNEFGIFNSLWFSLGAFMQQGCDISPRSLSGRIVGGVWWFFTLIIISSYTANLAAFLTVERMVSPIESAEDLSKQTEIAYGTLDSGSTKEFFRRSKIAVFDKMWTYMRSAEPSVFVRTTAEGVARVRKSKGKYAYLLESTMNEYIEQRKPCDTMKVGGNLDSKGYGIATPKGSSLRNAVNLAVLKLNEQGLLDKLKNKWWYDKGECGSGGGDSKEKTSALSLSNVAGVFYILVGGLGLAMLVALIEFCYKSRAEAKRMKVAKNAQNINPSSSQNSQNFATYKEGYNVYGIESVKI

SMILES	EC50 [1] [µM]	EC50 [2] [µM]	EC50 [3] [µM]	EC50 [4] [µM]
CSc1oc(C(=O)O)c(-c2ccc(C(C)(C)C)cc2)c1C#N	> 3	1.98		
C[S+]([O-])c1sc(C(=O)O)c(-c2ccc(C(C)(C)C)cc2)c1C#N (stereo not given)	> 3	0.489		
CC(C)(C)c1ccc(-c2c(C#N)csc2C(=O)O)cc1	> 3	> 3	> 3	> 3
CC(C)(C)c1ccc(-c2c(C(=O)O)sc(N3CCCC3)c2C#N)cc1	> 3	1.01	2.43	1.14
CC(C)(C)c1ccc(-c2c(C(=O)O)sc(Sc3ccccc3)c2C#N)cc1	> 3	> 3		
CCc1sc(C(=O)O)c(-c2ccc(C(C)(C)C)cc2)c1C#N	1.22	0.183	0.216	0.047
CSc1sc(C(=O)O)c(-c2ccc(-c3ccccc3)cc2)c1C#N	> 3	0.795		
CC(C)Sc1sc(C(=O)O)c(-c2ccc(C(C)(C)C)cc2)c1C#N	> 3	1.87		
CN(C)c1sc(C(=O)O)c(-c2ccc(C(C)(C)C)cc2)c1C#N	> 3	0.474	2.85	0.176
CCSc1sc(C(=O)O)c(-c2ccc(C(C)(C)C)cc2)c1C#N	> 3	0.44		
CC(CNS(=O)(=O)C(C)C)c1ccc(-c2ccc(C#N)cc2)cc1 (stereo not given)	1.06	0.42	1.91	0.559
CC(C)(C)c1ccc(-c2c(C(=O)O)sc(S(C)(=O)=O)c2C#N)cc1	> 3	0.629	1.81	0.333
CC(C)(C)c1ccc(-c2c(C(=O)O)sc(C(F)(F)F)c2C#N)cc1	0.488	0.273	0.231	0.078
CCCSc1sc(C(=O)O)c(-c2ccc(C(C)(C)C)cc2)c1C#N	> 3	2.89		
CSc1c(C#N)c(-c2ccc(C(C)(C)C)cc2)c(C(=O)O)n1C	1.42	0.554	0.663	0.684
CCOC(=O)c1sc(SC)c(C#N)c1-c1ccc(C(C)(C)C)cc1	> 3	> 3	> 3	> 3
